Measured values collected from several papers.
Protocols differ between the studies behind these lines.
Target: Homeodomain-interacting protein kinase 3 (HIPK3, Homo sapiens, UniProt Q9H422)

| Structure (SMILES) | test | conditions | remaining binding [%] |
| --- | --- | --- | --- |
| O=C(c1ccc(Nc2ncc(Cl)c(-c3cc4ccccc4s3)n2)cc1)N1CCC(N2CCCC2)CC1 | binding, competition with immobilised ligand | 1 µM | 1.8 |
| CN(C)c1nccc(-c2cnc3ncccn23)n1 | binding | 1 µM | 46 |
| FC(F)(F)Oc1cccc(-c2cnc3ccc(-c4ccncc4)nn23)c1 | cell-free assay, competition with immobilised ligand | 5 µM | 0.7 |
| CC1CCCN1c1nccc(-c2cnn3ncccc23)n1 (stereo not shown) | binding | 1 µM | 100 |
| CC(=O)N1CCC(c2ccc(C(=O)NC3=NCCN3)cc2C(F)(F)F)CC1 | cell-free assay, competition with immobilised ligand | 1 µM | 72 |
| C[C@@H]1CCN(c2nccc(-c3cnn4ncccc34)n2)C1 | binding | 1 µM | 68 |
| CN(C)C(=O)Cn1cc(-c2nc(C3(c4ccc(-c5cnc(N)nc5)cc4)CC3)no2)cn1 | cell-free assay, competition with immobilised ligand | 1 µM | 71 |
| CN(C)c1ncc(F)c(-c2cnn3ncccc23)n1 | binding | 1 µM | 65 |
| C=CC(=O)N1CCC(C(=O)NCC(=O)N2CCN(c3nc(-c4cnc(N)nc4C(F)F)nc(N4CCOCC4)n3)CC2)CC1 | binding, competition with immobilised ligand | 1 µM | 100 |
| CS(=O)(=O)c1cc(C2(NC(=O)c3cncc4c3cnn4-c3ccc(F)cc3)CC2)ccn1 | cell-free assay, competition with immobilised ligand | 1 µM | 85 |
| CN(CCCC(F)(F)F)c1nccc(-c2cnn3ncccc23)n1 | binding | 1 µM | 88 |
| Cn1nc(C(F)(F)F)cc1-c1cnc(N2CCc3cc(S(=O)(=O)Nc4c(F)cc(Cl)cc4F)cc(N4CCCC4=O)c32)nc1 | cell-free assay, competition with immobilised ligand | 1 µM | 85 |
| COc1ncc2cc3ccccc3nc2c1C#N | cell-free assay, competition with immobilised ligand | 5 µM | 100 |
| O=C(NCC1CCOCC1)c1n[nH]cc1NC(=O)c1c(F)cccc1F | binding, competition with immobilised ligand | 1 µM | 63 |
| CCC(=O)N[C@H]1CC[C@@H](C(=O)N(C)c2ccc(-c3nc4ccccc4o3)cc2)C1 | cell-free assay, competition with immobilised ligand | 1 µM | 74 |
| O=C(c1ccc(Nc2nccc(-c3cc4ccccc4s3)n2)cc1)N1CCC(N2CCCC2)CC1 | binding, competition with immobilised ligand | 1 µM | 19 |
| COc1cnc(Nc2cccc(S(N)(=O)=O)c2)nc1N1CCN(c2ccccc2)C(=O)C1 | binding, competition with immobilised ligand | 1 µM | 82 |
| N[C@@H]1CCN(c2nccc(-c3cnn4ncccc34)n2)C1 | binding | 1 µM | 83 |
| O=C(NCc1ncc(C(F)(F)F)cc1Cl)c1ccc2c(c1)C1(CCS(=O)(=O)CC1)[C@@H](C1CC1)N2S(=O)(=O)c1ccc(F)cc1 | cell-free assay, competition with immobilised ligand | 1 µM | 81 |
| Cc1cnc(Nc2ccc(C(=O)N3CCC(N4CCCC4)CC3)cc2)nc1-c1cc2ccccc2s1 | binding, competition with immobilised ligand | 1 µM | 3.1 |
| CCS(=O)(=O)c1cc2cc(C[C@@](O)(CC(C)(C)c3ccc(F)cc3C(N)=O)C(F)(F)F)[nH]c2cn1 | cell-free assay, competition with immobilised ligand | 1 µM | 65 |
| c1cnn2ncc(-c3ccnc(N4CCC45COC5)n3)c2c1 | binding | 1 µM | 50 |
